Measured values taken from publication PMC4894453 (Scientific Reports, 2014).
In brackets after ≈: the same amount, converted by molar mass. Like-named read-outs stand apart in the source and are kept apart here.

Key:
[1] = test system: Streptococcus pneumoniae R6; assay: MIC, microbroth dilution, Streptococcus pneumoniae; assay type: cell-based; conditions: for MIC against Gram-positive bacteria, SPn: Streptococcus pneumoniae R6, 18–20 h; for MIC: Streptococcus pneumoniae, R6, read-out: MIC against Gram-positive bacteria, SPn
Outline: (§1)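 CLSI microbroth dilution in Mueller-Hinton broth. Test compound at final 200–0.1 μg/ml, diluted from 10 mg/ml DMSO stocks. Plates incubated 18–20 h. MIC is the lowest concentration preventing visible growth.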

[2] = test system: Streptococcus pyogenes ATCC 700294; assay: MIC, microbroth dilution, Streptococcus pyogenes; assay type: cell-based; conditions: for MIC against Gram-positive bacteria, SP: Streptococcus pyogenes ATCC 700294, 18–20 h; for MIC: Streptococcus pyogenes, ATCC700294, read-out: MIC against Gram-positive bacteria, SP
[3] = test system: erythrocytes of defibrinated sheep blood; assay: Hemolysis assay; assay type: cell-based; conditions: sheep erythrocytes 5% in PBS, 37°C, 90 min
Outline: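 Defibrinated sheep blood spun at 350 rcf for 20 min; plasma and buffy coat discarded. Erythrocytes washed three times in PBS pH 7.4, then made to a 5% v/v suspension. Suspension mixed 1:1 with two-fold serial dilutions of test compound, with Triton X-100 as positive control. Incubated 37°C for 90 min and centrifuged; supernatant OD540 read. Lysis = (sample − blank)/positive control; EC50 from curve fitting.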

[4] = test system: S. aureus Newman; assay: Macromolecular synthesis, radiolabelled precursors; assay type: cell-based, Staphylococcus aureus; conditions: 1 and 4 × MIC, 20 min
Outline: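 Three independent S. aureus Newman cultures grown to mid-log phase (OD600 ≈ 0.3), then pulsed with 1 μCi/mL [methyl-3H]thymidine, [5,6-3H]uridine or [4,5-3H]leucine. After 5 min, test compound added at 1 and 4× its Newman MIC for 20 min at 37°C. Cold 10% TCA precipitates collected on GF/C filters, washed with 95% ethanol and counted by scintillation; expressed as relative percent activity. Controls: novobiocin, rifampicin, tetracycline.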

[5] = test system: Clostridium difficile BAA 1803; assay: MIC, microbroth dilution, anaerobic, Clostridium difficile; assay type: cell-based; conditions: Brain-heart infusion broth, 24 h, anaerobic; for MIC against Gram-positive bacteria, CD: Clostridium difficile BAA 1803
[6] = test system: Vero cells (kidney epithelial cells; ATCC CCL-81); assay: Cytotoxicity, CellTiter-Glo viability; assay type: cell-based; conditions: for Cytotox IC50: Vero kidney cells, 72 h, 50% reduction of viability; for Selectivity index: Cytotox IC50/MIC against methicillin-susceptible S. aureus Newman
Outline: (§2)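 Vero kidney epithelial cells exposed 72 h to test compound (final 200–0.1 μg/ml in DMEM; diluted from 10 mg/ml DMSO stocks). Viability read by CellTiter-Glo luminescence. IC50 is the concentration giving 50% viability loss, from curve fitting. Selectivity index is the cytotoxic IC50 divided by the MIC against S. aureus Newman.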

[7] = test system: S. aureus Newman; assay: Membrane potential by flow cytometry with DiOC2; assay type: cell-based, Staphylococcus aureus; conditions: DiOC2(3); for dissipation of the membrane potential: 10 μM, 30 min
Outline: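 Exponential-phase S. aureus Newman (OD600 ≈ 0.3, Mueller-Hinton II broth) treated with test compound at 100, 10 or 1 μM for 30 min at 37°C. Cells stained 5 min with 30 μM DiOC2(3) and run on flow cytometry (10,000 events, 488 nm excitation, green and red emission). Red/green fluorescence ratio histograms compared. CCCP was the positive control; at least two independent samples.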

[8] = test system: S. aureus Newman; assay: Membrane permeability by flow cytometry with propidium iodide; assay type: cell-based, Staphylococcus aureus; conditions: 10 μM, 30 min, concentrations causing dissipation of the membrane potential
Outline: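 S. aureus Newman grown in Mueller-Hinton II broth to OD600 ≈ 0.3 and exposed to test compound at 10 μM for 30 min. Propidium iodide (10 μM) added for 10 min in the dark. Flow cytometry: 10,000 events, 488 nm excitation, red fluorescence; event histograms compared. Thioridazine at 100 μg/mL served as positive control.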

[9] = test system: Bacillus subtilis ATCC 23857; assay: MIC, microbroth dilution, Bacillus subtilis; assay type: cell-based; conditions: for MIC against Gram-positive bacteria, BS: Bacillus subtilis ATCC 23857, 18–20 h; for MIC: Bacillus subtilis, ATCC23857, read-out: MIC against Gram-positive bacteria, BS
Outline: as §1

[10] = test system: methicillin-resistant Staphylococcus aureus N315; assay: MIC, microbroth dilution, MRSA; assay type: cell-based; conditions: for MIC against Gram-positive bacteria, MRSA: S. aureus N315, 18–20 h; for MIC: Staphylococcus aureus, MRSA, read-out: MIC against Gram-positive bacteria, MRSA
Outline: as §1

[11] = test system: Bacillus anthracis sterne; assay: microbe, parasite or virus in culture; assay type: cell-based; conditions: for MIC against Gram-positive bacteria, BA: 18–20 h; for MIC: Bacillus anthracis, read-out: MIC against Gram-positive bacteria, BA
[12] = test system: methicillin-susceptible Staphylococcus aureus Newman; assay: MIC, microbroth dilution, MSSA; assay type: cell-based; conditions: S. aureus Newman; 18–20 h
Outline: as §1

[13] = test system: Enterococcus faecalis ATCC 33186; assay: MIC, microbroth dilution, Enterococcus faecalis; assay type: cell-based; conditions: for MIC against Gram-positive bacteria, EF: Enterococcus faecalis ATCC 33186; for MIC: Enterococcus faecalis
[14] = test system: panel of clinical relevant Gram-positive pathogens; assay: MIC, statements over the Gram-positive panel; assay type: cell-based; conditions: read-out: MIC over the Gram-positive panel
[15] = Cytotoxicity, CellTiter-Glo viability; assay type: cell-based; conditions: African green monkey, Vero cells (kidney epithelial cells; ATCC CCL-81)
Outline: as §2

Compound | MIC against Gram-positive bacteria, SPn [1] [µg/mL] | MIC against Gram-positive bacteria, SP [2] [µg/mL] | Hemolysis EC50 [3] [µg/mL] | biosynthesis of DNA, RNA and protein [4] | MIC against Gram-positive bacteria, CD [5] [µg/mL] | Cytotox IC50 [6] [µg/mL] | physical integrity of the S. aureus membrane (propidium iodide uptake) [8] | MIC against Gram-positive bacteria, BS [9] [µg/mL] | MIC against Gram-positive bacteria, MRSA [10] [µg/mL] | MIC against Gram-positive bacteria, BA [11] [µg/mL] | MIC against Gram-positive bacteria, MSSA [12] [µg/mL] | MIC against Gram-positive bacteria, EF ([13]; Mueller-Hinton broth, 18–20 h) [µg/mL] | MIC [1] [µg/mL] | MIC [2] [µg/mL] | MIC [14] [µg/mL] | Selectivity index [6] | MIC [9] [µg/mL] | MIC [10] [µg/mL] | MIC [11] [µg/mL] | dissipation of the membrane potential [7] | further results
(Z)-1-((E)-dec-2-enoyl)-3-(1-hydroxyethylidene)-5-isobutylpyrrolidine-2,4-dione [Compound 1, reference compound] | 3.13 | 6.25 | 27.87 | reduced | 0.09 | 7.46 | did not disrupt the physical integrity | 0.39 | 0.4 | 0.20 | 0.78 | 0.20 |  |  |  |  |  |  |  |  | Cytotox IC50 ([6]; listed as reutericyclin): 7.5 µg/mL; dissipation of the membrane potential ([7]; listed as reutericyclin): completely dissipated
CCCCCCC/C=C/C(=O)N1C(=O)/C(=C(\O)C2CCN(C(=O)OC(C)(C)C)CC2)C(=O)[C@H]1CC(C)C [Compound 10, tert-butyl4-((Z)-((R)-1-((E)-dec-2-enoyl)-5-isobutyl-2,4-dioxopyrrolidin-3-ylidene)(hydroxy)methyl) piperidine-1-carboxylate] | 3.13 (≈ 6.03 µM) | 3.13 (≈ 6.03 µM) | 61.61 |  | 0.25 (≈ 0.482 µM) | 14.22 |  | 1.56 (≈ 3.01 µM) | 0.2 (≈ 0.386 µM) | 0.78 (≈ 1.5 µM) | 0.40 (≈ 0.771 µM) | 0.39 (≈ 0.752 µM) |  |  |  |  |  |  |  |  | 
CC(=O)C1=C(O)C(CC(C)C)NC1=O (centres unmarked) [Compound 2, 3-acetyl-4-hydroxy-5-isobutyl-1H-pyrrol-2(5H)-one] |  |  |  |  |  |  |  |  |  |  |  |  | > 200 | > 200 | > 200 | 1 | > 200 | > 200 | > 200 |  | IC50 at 72 h [15]: 217 µg/mL (≈ 1100 µM); effect on the membrane potential ([7]; up to 100 μM): failed to affect the membrane potential; MIC ([13]; ATCC33186, read-out: MIC against Gram-positive bacteria, EF): > 200 µg/mL
C/C(O)=C1\C(=O)C(CC(C)C)N(C(=O)CCCCCc2ccccc2)C1=O (centres unmarked) [Compound 5, (Z)-3-(1-hydroxyethylidene)-5-isobutyl-1-(6-phenylhexanoyl)pyrrolidine-2,4-dione] |  |  |  | reduced |  |  | did not disrupt the physical integrity |  |  |  |  | 0.78 (≈ 2.1 µM) | 0.78 (≈ 2.1 µM) | 3.13 (≈ 8.43 µM) |  | 14 | 1.56 (≈ 4.2 µM) | < 0.1 | > 200 | slightly lower than reutericyclin | fold improvement in activity over reutericyclin ([1]; Strep. pneumoniae): 4 fold; fold improvement in activity over reutericyclin ([2]; Strep. pyogenes): 2 fold; fold improvement in activity over reutericyclin ([10]; MRSA N315): 4 fold
CCCCCCC/C=C/C(=O)N1C(=O)/C(=C(\O)c2ccc(F)cc2)C(=O)C1CC(C)C (centres unmarked) [Compound 13, (Z)-1-((E)-dec-2-enoyl)-3-((4-fluorophenyl)(hydroxy)methylene)-5-isobutylpyrrolidine-2,4-dione] |  |  |  | reduced |  |  | did not disrupt the physical integrity |  |  |  |  |  | 12.5 (≈ 29.1 µM) | 6.25 (≈ 14.6 µM) | < 1 | 67 | 0.39 (≈ 0.908 µM) | < 0.1 | 0.39 (≈ 0.908 µM) | reduced the membrane potential in a manner similar to reutericyclin | MIC ([5]; Clostridioides difficile, BAA1803, 24 h, read-out: MIC against Gram-positive bacteria, CD, Clostridium difficile BAA 1803): < 0.03 µg/mL; MIC ([13]; ATCC33186, read-out: MIC against Gram-positive bacteria, EF, Enterococcus faecalis ATCC 33186, Mueller-Hinton broth, 18–20 h): 0.2 µg/mL (≈ 0.466 µM)
